Results reported in ChEMBL document CHEMBL1133510, “Synthesis and evaluation of novel steroidal oxime inhibitors of P450 17 (17 alpha-hydroxylase/C17-20-lyase) and 5 alpha-reductase types 1 and 2” (J Med Chem, 2000).

How the values were obtained:
Rattus norvegicus [1] = species on record: Rattus norvegicus; test: Percent decrease in plasma testosterone after 2 hr; type: functional
Summary of the method: (§1)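 Adult male Sprague-Dawley rats, 7–8 per group, each received one intraperitoneal dose of 0.019 mmol/kg in olive oil/benzyl alcohol (95:5). Blood was drawn by cardiac puncture under diethyl ether anaesthesia at 2 or 6 h. Plasma testosterone was measured by double-antibody [125I]RIA (detection limit 0.1 ng/mL) and compared with vehicle controls.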

Rattus norvegicus [2] = species on record: Rattus norvegicus; test: Percent decrease in plasma testosterone after 6 hr; type: functional; summary of the method: as §1
[3] = biological target: T1, Steroid 17-alpha-hydroxylase/17,20 lyase (Rattus norvegicus, UniProt P11715); test: Evaluated for the inhibitory activity towards Cytochrome P450 17 rat enzyme using testicular microsome at 25 uM of substrate (progesterone); parameters: species or system Testis
T1 sequence (P11715 whole entry): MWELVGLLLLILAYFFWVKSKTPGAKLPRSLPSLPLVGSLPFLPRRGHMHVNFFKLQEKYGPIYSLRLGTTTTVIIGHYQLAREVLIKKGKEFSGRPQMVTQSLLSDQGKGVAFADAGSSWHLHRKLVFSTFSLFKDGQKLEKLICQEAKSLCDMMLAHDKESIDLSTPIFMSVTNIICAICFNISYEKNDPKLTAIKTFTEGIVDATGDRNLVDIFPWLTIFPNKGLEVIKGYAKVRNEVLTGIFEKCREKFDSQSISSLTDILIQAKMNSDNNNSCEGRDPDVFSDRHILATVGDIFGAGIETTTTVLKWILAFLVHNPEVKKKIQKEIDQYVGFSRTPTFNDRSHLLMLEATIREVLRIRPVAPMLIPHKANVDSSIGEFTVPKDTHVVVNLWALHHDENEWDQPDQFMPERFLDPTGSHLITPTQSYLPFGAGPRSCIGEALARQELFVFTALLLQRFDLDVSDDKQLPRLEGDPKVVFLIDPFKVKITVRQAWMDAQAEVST
Summary of the method: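 Testicular microsomes (human for human enzyme, rat for rat enzyme) incubated with progesterone substrate at 25 µM; product measured by RP-HPLC with UV detection. IC50 = concentration giving 50% inhibition, mean of at least two experiments.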

[4] = biological target: T2, Steroid 17-alpha-hydroxylase/17,20 lyase (Homo sapiens, UniProt P05093); test: Evaluated for the inhibitory activity towards Cytochrome P450 17 human enzyme using testicular microsome at 25 uM of substrate (progesterone); parameters: species or system Testis
T2 sequence (P05093 whole entry): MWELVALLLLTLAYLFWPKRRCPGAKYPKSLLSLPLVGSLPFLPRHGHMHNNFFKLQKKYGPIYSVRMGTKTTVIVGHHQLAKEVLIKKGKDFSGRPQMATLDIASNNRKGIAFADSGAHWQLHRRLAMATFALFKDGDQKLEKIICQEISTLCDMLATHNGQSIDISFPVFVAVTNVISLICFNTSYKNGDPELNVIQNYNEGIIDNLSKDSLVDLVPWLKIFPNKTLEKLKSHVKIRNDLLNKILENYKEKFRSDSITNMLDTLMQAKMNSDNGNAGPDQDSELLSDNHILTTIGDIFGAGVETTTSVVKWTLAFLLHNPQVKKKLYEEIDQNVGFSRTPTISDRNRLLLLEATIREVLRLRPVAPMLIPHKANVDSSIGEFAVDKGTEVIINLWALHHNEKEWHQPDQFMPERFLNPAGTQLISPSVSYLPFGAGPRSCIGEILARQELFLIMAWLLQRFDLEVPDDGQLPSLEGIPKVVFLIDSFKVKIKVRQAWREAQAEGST

[5] = biological target: T3, 3-oxo-5-alpha-steroid 4-dehydrogenase 2 (Homo sapiens, UniProt P31213); test: Evaluated for the inhibitory activity against human steroid 5-alpha-reductase type 2 from human BPH tissue at 210 nM of testosterone
T3 sequence (P31213 whole entry): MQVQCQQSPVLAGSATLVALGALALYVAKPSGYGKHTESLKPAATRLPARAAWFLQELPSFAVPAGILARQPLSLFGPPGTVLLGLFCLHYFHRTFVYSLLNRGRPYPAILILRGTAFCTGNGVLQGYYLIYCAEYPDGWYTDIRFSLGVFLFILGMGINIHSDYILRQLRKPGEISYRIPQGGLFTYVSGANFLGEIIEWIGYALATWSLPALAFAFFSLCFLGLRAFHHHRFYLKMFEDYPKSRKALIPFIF
Summary of the method: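 Enzyme from prostate homogenate of BPH patients, assayed at pH 5.5 with radiolabeled testosterone at 210 nM; product separated by HPLC. IC50 taken as inhibitor concentration giving 50% inhibition; mean of at least two experiments.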

[6] = biological target: T4, 3-oxo-5-alpha-steroid 4-dehydrogenase 1 (Homo sapiens, UniProt P18405); test: Evaluated for the inhibitory activity against human steroid 5-alpha-reductase type I in human DU-145 cell assay at 5 nM of androstenedione; type: cell-based
T4 sequence (P18405 whole entry): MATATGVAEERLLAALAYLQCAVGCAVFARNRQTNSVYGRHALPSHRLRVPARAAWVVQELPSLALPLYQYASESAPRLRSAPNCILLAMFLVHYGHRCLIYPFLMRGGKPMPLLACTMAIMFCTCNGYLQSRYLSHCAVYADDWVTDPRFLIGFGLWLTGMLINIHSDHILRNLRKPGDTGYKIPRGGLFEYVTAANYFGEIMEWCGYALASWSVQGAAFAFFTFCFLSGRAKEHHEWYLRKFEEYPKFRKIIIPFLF
Summary of the method: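 Whole human DU-145 cells as source of type 1 enzyme, incubated with radiolabeled androstenedione at 5 nM; HPLC separation of product. IC50 = inhibitor concentration giving 50% inhibition; mean of at least two experiments.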

[7] = biological target: T4, 3-oxo-5-alpha-steroid 4-dehydrogenase 1; test: Inhibition of Human steroid 5-alpha-reductase type I expressed in HEK293 cells; type: cell-based
Summary of the method: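 Human 5α-reductase type 1 cDNA (plasmid pRcCMV-I) stably transfected into HEK293 cells, clones chosen under G418. 300 000 cells/well attached overnight at 37 °C, then fresh DMEM/10% FCS containing 5 nM [3H]androstenedione plus inhibitor (1% DMSO) for 30 min. Supernatant extracted with ether, product measured by HPLC. IC50 taken as mean of at least three experiments.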

[8] = biological target: T3, 3-oxo-5-alpha-steroid 4-dehydrogenase 2; test: Inhibition of Human steroid 5-alpha-reductase type II expressed in HEK293 cells; type: cell-based
Summary of the method: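 Stably transfected HEK293 clones expressing full-length human type 1 or type 2 cDNA; 300 000 cells per well attached overnight at 37 °C. Fresh DMEM/10% FCS with 5 nM [3H]androstenedione and inhibitor added, final DMSO 1%. Incubated 30 min (type 1) or 13 min (type 2); supernatant ether-extracted and analysed by HPLC. Mean of at least three experiments.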

[9] = biological target: T1, Steroid 17-alpha-hydroxylase/17,20 lyase; test: Inhibition of rat Cytochrome P450 17
Summary of the method: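 Microsomes from rat testes with 25 µM progesterone as substrate. Product measured by RP-HPLC with UV detection. IC50 is the mean of at least two experiments.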

[10] = biological target: T2, Steroid 17-alpha-hydroxylase/17,20 lyase; test: Inhibition of human Cytochrome P450 17
Summary of the method: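 Human testicular microsomes with 25 µM progesterone as substrate. Product quantified by RP-HPLC with UV detection. IC50 is the mean of at least two experiments.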

[11] = biological target: T1, Steroid 17-alpha-hydroxylase/17,20 lyase; test: Inhibition of Cytochrome P450 17 from rat testicular microsome at 125 uM progesterone; No inhibition
[12] = biological target: T2, Steroid 17-alpha-hydroxylase/17,20 lyase; test: Inhibition of Cytochrome P450 17 of human testicular microsomes at 25 uM progesterone
Summary of the method: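 Enzyme source was human testicular microsomes, with progesterone substrate at 25 µM and product determined by RP-HPLC with UV detection. IC50 is the inhibitor concentration giving 50% inhibition, reported as the mean of at least two experiments.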

[13] = biological target: T5, Thromboxane-A synthase (Homo sapiens) (UniProt P24557); settings: 50 uM
T5 sequence (whole entry): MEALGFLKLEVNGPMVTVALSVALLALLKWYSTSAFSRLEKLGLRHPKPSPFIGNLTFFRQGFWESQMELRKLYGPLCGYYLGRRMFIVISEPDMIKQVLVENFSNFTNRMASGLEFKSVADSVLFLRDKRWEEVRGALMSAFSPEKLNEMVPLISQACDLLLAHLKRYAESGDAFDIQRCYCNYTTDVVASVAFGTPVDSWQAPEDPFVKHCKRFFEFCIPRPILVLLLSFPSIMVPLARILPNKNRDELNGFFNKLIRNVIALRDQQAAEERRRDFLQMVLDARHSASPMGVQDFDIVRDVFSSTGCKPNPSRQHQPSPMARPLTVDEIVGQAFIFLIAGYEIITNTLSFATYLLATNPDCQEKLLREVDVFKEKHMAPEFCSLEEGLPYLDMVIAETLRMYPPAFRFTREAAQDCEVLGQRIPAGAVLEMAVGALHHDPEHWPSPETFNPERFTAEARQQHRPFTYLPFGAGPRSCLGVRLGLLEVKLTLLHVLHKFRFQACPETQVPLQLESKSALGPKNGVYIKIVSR

[14] = biological target: T1, Steroid 17-alpha-hydroxylase/17,20 lyase; test: Inhibition of Cytochrome P450 17 from rat testicular microsome at 25 uM progesterone; No inhibition
[15] = biological target: T2, Steroid 17-alpha-hydroxylase/17,20 lyase; test: Inhibition of Cytochrome P450 17 of human testicular microsome at 25 uM progesterone; No inhibition
[16] = biological target: T2, Steroid 17-alpha-hydroxylase/17,20 lyase; test: Inhibition of Human P450 17 and NADPH-P450 reductase co-expressed in Escherichia coli with 25 uM progesterone

Q: Which Decrease (Rattus norvegicus [1]) does the source give for CC(=O)N1CCN(c2ccc(OCC3COC(Cn4ccnc4)(c4ccc(Cl)cc4Cl)O3)cc2)CC1 (stereo not given) [KETOCONAZOLE] here?
A: The Decrease was 57%.

Q: And the Decrease (Rattus norvegicus [2])?
A: Its Decrease is 44%.

Q: Which IC50 [3] does the source give for C/C(=N/O)C1CC=C2C3CC=C4CC(O)CCC4(C)C3CCC21C (stereo not given) here?
A: The IC50 was > 125 µM.

Q: What about the IC50 [4] of the same molecule?
A: Its IC50 is > 2.5 µM.

Q: With CC12CCC(=O)C=C1CCC1C2CCC2(C)C(C/C=N/O)CCC12 (stereo not given) as the molecule, how does the IC50 [3] read?
A: Its IC50 is 0.3 µM.

Q: And the IC50 [5]?
A: The IC50 was 0.3 µM.

Q: And the IC50 [6]?
A: Its IC50 is 1.95 µM.

Q: And the IC50 [7]?
A: The IC50 was 2.44 µM.

Q: And the IC50 [8]?
A: The IC50 was 0.89 µM.

Q: For C/C(CC1CCC2C3CCC4=CC(=O)CCC4(C)C3CCC12C)=N\O (stereo not given), which IC50 [3] is on record?
A: The IC50 was 3.6 µM.

Q: And the IC50 [4]?
A: Its IC50 is > 2.5 µM.

Q: What about the IC50 [5] of the same molecule?
A: The IC50 was 0.47 µM.

Q: And the IC50 [6]?
A: Its IC50 is 0.9 µM.

Q: How did the IC50 [9] turn out when CC12CCC(O)CC1=CCC1C2CCC2(C)C(c3c[nH]cn3)=CCC12 (stereo not given) was run?
A: The IC50 was 0.18 µM.

Q: What about the IC50 [10] of the same molecule?
A: Its IC50 is 0.04 µM.

Q: Which results are given for C/C(=N/O)[C@H]1CC[C@H]2[C@@H]3CC=C4C[C@@H](O)CC[C@]4(C)[C@H]3CC[C@]12C?
A: IC50 [11]: Not Active; IC50 [12]: 1.65 µM

Q: For O=C(O)c1ccc(OCCn2ccnc2)cc1, which IC50 [13] is on record?
A: Its IC50 is 1.1 µM.

Q: With C/C(CC1CCC2C3CC=C4CC(O)CCC4(C)C3CCC12C)=N\O (stereo not given) as the molecule, how does the IC50 [3] read?
A: The IC50 was 9.8 µM.

Q: And the IC50 [4]?
A: Its IC50 is 1.18 µM.

Q: With C/C(=N/O)[C@@]1(O)CCC2C3CC=C4CC(O)CCC4(C)C3CCC21C (stereo not given in full) as the molecule, how does the IC50 [14] read?
A: The IC50 was “Not Active”.

Q: What about the IC50 [15] of the same molecule?
A: The IC50 was “Not Active”.

Q: For C/C(=N/O)C1=CCC2[C@@H]3CC=C4C[C@@H](O)CC[C@]4(C)[C@H]3CC[C@]12C (stereo not given in full), which IC50 [3] is on record?
A: Its IC50 is > 125 µM.

Q: What about the IC50 [4] of the same molecule?
A: The IC50 was 0.17 µM.

Q: What about the IC50 [16] of the same molecule?
A: The IC50 was 0.52 µM.
